From ChEMBL document CHEMBL1156239, “Synthesis, anticonvulsant and antimicrobial activities of some new 2-acetylnaphthalene derivatives” (Bioorg Med Chem, 2010)
Converted amounts (≈) assume the structure as drawn. The source made the active and inactive calls. No cut-off for these calls is given here.

Assays:
[1] = test system: Staphylococcus aureus; test: Antibacterial activity against Staphylococcus aureus ATCC 25923 after 24 hrs by broth microdilution method; type: functional; conditions: ATCC 25923, 24 h
Procedure, shortened: (§1)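 Broth microdilution in Mueller Hinton broth; compound stocks in DMSO, diluted into test medium. Plates incubated at 35 °C and read visually after 24 h. MIC taken as lowest concentration preventing visible growth. Ampicillin reference.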

[2] = test system: Enterococcus faecalis; test: Antibacterial activity against Enterococcus faecalis ATCC 29212 after 24 hrs by broth microdilution method; type: functional; conditions: ATCC 29212, 24 h; procedure, shortened: as §1
[3] = test system: Escherichia coli; test: Antibacterial activity against Escherichia coli ATCC 25922 after 24 hrs by broth microdilution method; type: functional; conditions: ATCC 25922, 24 h; procedure, shortened: as §1
[4] = test system: Pseudomonas aeruginosa; test: Antibacterial activity against Pseudomonas aeruginosa ATCC 27853 after 24 hrs by broth microdilution method; type: functional; conditions: ATCC 27853, 24 h; procedure, shortened: as §1
[5] = test system: Pichia kudriavzevii; test: Antifungal activity against Candida krusei ATCC 6258 after 48 hrs by broth microdilution method; type: functional; conditions: ATCC 6258, 48 h
[6] = test system: Candida parapsilosis; test: Antifungal activity against Candida parapsilosis ATCC 22019 after 48 hrs by broth microdilution method; type: functional; conditions: Lodderomyces parapsilosis, ATCC 22019, 48 h
[7] = test system: Mus musculus; test: Anticonvulsant activity in CF1 mouse assessed as inhibition of maximal electroshock-induced seizures at 30 mg/kg, ip after 0.5 hrs; type: functional, organism-based; parameters: dose 30 mg/kg
Procedure, shortened: (§2)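 Male albino CF#1 mice (18–25.5 g), compound suspended in 0.5% methylcellulose, given ip 0.5 h or 4 h before test. Eyes treated with 0.5% tetracaine HCl in saline; corneal-type MES at 60 Hz, 50 mA for 0.2 s; protection scored as animals protected/tested.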

[8] = test system: Mus musculus; test: Anticonvulsant activity in CF1 mouse assessed as inhibition of maximal electroshock-induced seizures at 100 mg/kg, ip after 0.5 hrs; type: functional, organism-based; parameters: dose 100 mg/kg; procedure, shortened: as §2
[9] = test system: Mus musculus; test: Anticonvulsant activity in CF1 mouse assessed as inhibition of maximal electroshock-induced seizures at 300 mg/kg, ip after 0.5 hrs; type: functional, organism-based; parameters: dose 300 mg/kg; procedure, shortened: as §2
[10] = test system: Mus musculus; test: Anticonvulsant activity in CF1 mouse assessed as inhibition of maximal electroshock-induced seizures at 30 mg/kg, ip after 4 hrs; type: functional, organism-based; parameters: dose 30 mg/kg; procedure, shortened: as §2
[11] = test system: Mus musculus; test: Anticonvulsant activity in CF1 mouse assessed as inhibition of maximal electroshock-induced seizures at 100 mg/kg, ip after 4 hrs; type: functional, organism-based; parameters: dose 100 mg/kg; procedure, shortened: as §2
[12] = test system: Mus musculus; test: Anticonvulsant activity in CF1 mouse assessed as inhibition of maximal electroshock-induced seizures at 300 mg/kg, ip after 4 hrs; type: functional, organism-based; parameters: dose 300 mg/kg; procedure, shortened: as §2
[13] = test system: Mus musculus; test: Neurotoxicity in CF1 mouse assessed as ability to grasp rotarod at 300 mg/kg, ip after 0.5 hrs by rotarod test; type: toxicity, organism-based; parameters: dose 300 mg/kg, route intraperitoneal; conditions: in vivo
Procedure, shortened: (§3)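 Male albino CF#1 mice (18–25.5 g) dosed ip with compound suspended in 0.5% methylcellulose, 0.5 h or 4 h before testing; neurotoxicity assessed by rotarod, scored as number toxic/number tested.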

[14] = test system: Mus musculus; test: Neurotoxicity in CF1 mouse assessed as muscle spasms at 300 mg/kg, ip after 0.5 hrs by rotarod test; type: toxicity, organism-based, Muscle tissue; parameters: dose 300 mg/kg, route intraperitoneal; conditions: in vivo
[15] = test system: Mus musculus; test: Neurotoxicity in CF1 mouse assessed as clonic seizures at 300 mg/kg, ip after 0.5 hrs by rotarod test; type: toxicity, organism-based; parameters: dose 300 mg/kg, route intraperitoneal; conditions: in vivo
[16] = test system: Mus musculus; test: Neurotoxicity in CF1 mouse at 30 mg/kg, ip after 4 hrs by rotarod test; type: toxicity, organism-based; parameters: dose 30 mg/kg, route intraperitoneal; conditions: in vivo; procedure, shortened: as §3
[17] = test system: Mus musculus; test: Neurotoxicity in CF1 mouse at 100 mg/kg, ip after 4 hrs by rotarod test; type: toxicity, organism-based; parameters: dose 100 mg/kg, route intraperitoneal; conditions: in vivo; procedure, shortened: as §3
[18] = test system: Rattus norvegicus; test: Anticonvulsant activity in Sprague-Dawley rat assessed as inhibition of maximal electroshock-induced seizures at 30 mg/kg, po after 0.5 hrs; type: functional, organism-based; parameters: dose 30 mg/kg
Procedure, shortened: (§4)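 Male albino Sprague-Dawley rats (105–130 g) given a single oral 30 mg/kg dose suspended in 0.5% methylcellulose; MES (60 Hz, 150 mA, 0.2 s, tetracaine-anesthetized eyes) at 0.25, 0.5, 1, 2 and 4 h; 4 rats per time point; scored protected/tested.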

[19] = test system: Rattus norvegicus; test: Anticonvulsant activity in Sprague-Dawley rat assessed as inhibition of maximal electroshock-induced seizures at 30 mg/kg, po after 1 hr; type: functional, organism-based; parameters: dose 30 mg/kg; procedure, shortened: as §4
[20] = test system: Rattus norvegicus; test: Anticonvulsant activity in Sprague-Dawley rat assessed as inhibition of maximal electroshock-induced seizures at 30 mg/kg, po after 4 hrs; type: functional, organism-based; parameters: dose 30 mg/kg; procedure, shortened: as §4
[21] = test system: Rattus norvegicus; test: Neurotoxicity in Sprague-Dawley rat at 30 mg/kg, po after 0.25 hrs by rotarod test; type: toxicity, organism-based; parameters: dose 30 mg/kg, route oral; conditions: in vivo
[22] = test system: Rattus norvegicus; test: Neurotoxicity in Sprague-Dawley rat at 30 mg/kg, po after 0.5 hrs by rotarod test; type: toxicity, organism-based; parameters: dose 30 mg/kg, route oral; conditions: in vivo
[23] = test system: Rattus norvegicus; test: Neurotoxicity in Sprague-Dawley rat at 30 mg/kg, po after 1 hr by rotarod test; type: toxicity, organism-based; parameters: dose 30 mg/kg, route oral; conditions: in vivo
[24] = test system: Rattus norvegicus; test: Neurotoxicity in Sprague-Dawley rat at 30 mg/kg, po after 2 hrs by rotarod test; type: toxicity, organism-based; parameters: dose 30 mg/kg, route oral; conditions: in vivo
[25] = test system: Rattus norvegicus; test: Neurotoxicity in Sprague-Dawley rat at 30 mg/kg, po after 4 hrs by rotarod test; type: toxicity, organism-based; parameters: dose 30 mg/kg, route oral; conditions: in vivo
[26] = test system: Mus musculus; test: Anticonvulsant activity in CF1 mouse assessed as inhibition of maximal electroshock-induced […] seizures at 300 mg/kg, ip after 0.5 hrs; type: functional, organism-based; parameters: dose 300 mg/kg; procedure, shortened: as §2
[27] = test system: Mus musculus; test: Neurotoxicity in CF1 mouse at 30 mg/kg, ip after 0.5 hrs by rotarod test; type: toxicity, organism-based; parameters: dose 30 mg/kg, route intraperitoneal; conditions: in vivo; procedure, shortened: as §3
[28] = test system: Mus musculus; test: Neurotoxicity in CF1 mouse at 300 mg/kg, ip after 4 hrs by rotarod test; type: toxicity, organism-based; parameters: dose 300 mg/kg, route intraperitoneal; conditions: in vivo; procedure, shortened: as §3
[29] = test system: Rattus norvegicus; test: Anticonvulsant activity in Sprague-Dawley rat assessed as inhibition of maximal electroshock-induced seizures at 30 mg/kg, ip; type: functional, organism-based; parameters: dose 30 mg/kg
[30] = test system: Mus musculus; test: Neurotoxicity in CF1 mouse at 100 mg/kg, ip after 0.5 hrs by rotarod test; type: toxicity, organism-based; parameters: dose 100 mg/kg, route intraperitoneal; conditions: in vivo; procedure, shortened: as §3
[31] = test system: Mus musculus; test: Neurotoxicity in CF1 mouse assessed as ability to grasp rotarod at 300 mg/kg, ip after 4 hrs by rotarod test; type: toxicity, organism-based; parameters: dose 300 mg/kg, route intraperitoneal; conditions: in vivo
Procedure, shortened: (§5)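 Male albino CF#1 mice (18–25.5 g), free access to food and water except during testing, under NINDS Anticonvulsant Screening Program procedures. Compounds were suspended in 0.5% methylcellulose and given ip. Neurotoxicity was scored by rotarod 0.5 h and 4 h after dosing, at screening doses of 30, 100 or 300 mg/kg. Results are reported as affected/tested animals.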

[32] = test system: Mus musculus; test: Neurotoxicity in CF1 mouse assessed as muscle spasms at 300 mg/kg, ip after 4 hrs by rotarod test; type: toxicity, organism-based, Muscle tissue; parameters: dose 300 mg/kg, route intraperitoneal; conditions: in vivo
[33] = test system: Rattus norvegicus; test: Anticonvulsant activity in Sprague-Dawley rat assessed as inhibition of maximal electroshock-induced seizures at 30 mg/kg, po after 0.25 hrs; type: functional, organism-based; parameters: dose 30 mg/kg; procedure, shortened: as §4
[34] = test system: Rattus norvegicus; test: Anticonvulsant activity in Sprague-Dawley rat assessed as inhibition of maximal electroshock-induced seizures at 30 mg/kg, ip after 0.5 hrs; type: functional, organism-based; parameters: dose 30 mg/kg
[35] = test system: Rattus norvegicus; test: Neurotoxicity in Sprague-Dawley rat at 30 mg/kg, ip after 0.5 hrs by rotarod test; type: toxicity, organism-based; parameters: dose 30 mg/kg, route intraperitoneal; conditions: in vivo
[36] = test system: Rattus norvegicus; test: Neurotoxicity in Sprague-Dawley rat at 30 mg/kg, ip after 1 hr by rotarod test; type: toxicity, organism-based; parameters: dose 30 mg/kg, route intraperitoneal; conditions: in vivo
[37] = test system: Rattus norvegicus; test: Neurotoxicity in Sprague-Dawley rat at 30 mg/kg, ip after 2 hrs by rotarod test; type: toxicity, organism-based; parameters: dose 30 mg/kg, route intraperitoneal; conditions: in vivo
[38] = test system: Mus musculus; test: Neurotoxicity in CF1 mouse assessed as mortality at 300 mg/kg, ip after 0.5 hrs by rotarod test; type: toxicity, organism-based; parameters: dose 300 mg/kg, route intraperitoneal; conditions: in vivo; procedure, shortened: as §5

SMILES	MIC [1] [µg/mL]	MIC [2] [µg/mL]	MIC [3] [µg/mL]	MIC [4] [µg/mL]	MIC [5] [µg/mL]	MIC [6] [µg/mL]	inhibition [7]	inhibition [8]	inhibition [10]	inhibition [12]	Activity [13]	Activity [14]	Activity [16]	Activity [17]	Activity [21]	Activity [22]	Activity [23]	Activity [24]	Activity [25]	Activity [27]	other results
O=C(OC(Cn1ccnc1)c1ccc2ccccc2c1)c1ccccc1 (configuration not stated)	8 (≈ 23.4 µM)	32 (≈ 93.5 µM)	> 1020	> 1020	512 (≈ 1500 µM)	1020 (≈ 2990 µM)	inactive	Active	inactive	inactive	Toxic	Toxic	Non-toxic	Non-toxic	Non-toxic	Non-toxic	Non-toxic	Non-toxic	Non-toxic		inhibition [9]: Active; inhibition [11]: inactive; Activity [15]: Toxic; inhibition [18]: inactive; inhibition [19]: inactive; inhibition [20]: inactive
CCCC(=O)OC(Cn1ccnc1)c1ccc2ccccc2c1 (configuration not stated)	8 (≈ 25.9 µM)	128 (≈ 415 µM)	> 1020	> 1020	256 (≈ 830 µM)	64 (≈ 208 µM)	inactive	Active	inactive	Active	Toxic		Non-toxic	Non-toxic						Non-toxic	inhibition [11]: inactive; inhibition [26]: Active; Activity [28]: Non-toxic
CCCC(CCC)C(=O)OC(Cn1ccnc1)c1ccc2ccccc2c1 (configuration not stated)	8 (≈ 21.9 µM)	16 (≈ 43.9 µM)	> 1020	> 1020	1020 (≈ 2810 µM)	1020 (≈ 2810 µM)	inactive	Active	inactive	Active	Toxic	Toxic	Non-toxic	Non-toxic	Non-toxic	Non-toxic	Non-toxic	Non-toxic	Non-toxic	Non-toxic	inhibition [29]: Active; inhibition [9]: Active; Activity [30]: Non-toxic; Activity [31]: Toxic; Activity [32]: Toxic; inhibition [33]: inactive; inhibition [18]: inactive; inhibition [20]: inactive; inhibition [34]: Active; Activity [35]: Non-toxic; Activity [36]: Non-toxic; Activity [37]: Non-toxic
CC(C)C(=O)OC(Cn1ccnc1)c1ccc2ccccc2c1 (configuration not stated)	16 (≈ 51.9 µM)	128 (≈ 415 µM)	> 1020	> 1020	256 (≈ 830 µM)	256 (≈ 830 µM)	Active	Active	inactive	Active	Toxic	Toxic	Non-toxic	Non-toxic	Non-toxic	Non-toxic	Non-toxic	Non-toxic	Non-toxic	Non-toxic	Activity [38]: Toxic; Activity [28]: Non-toxic; inhibition [33]: inactive
